Data as given in ChEMBL document CHEMBL4371031, “In Vitro Antiviral Activity of New Oxazoline Derivatives as Potent Poliovirus Inhibitors” (J Med Chem, 2019).
pEC50: −log10 of the molar value. Calls of active or inactive are those of the source. No cut-off for these calls is given here.

Key:
Format in all cases: functional, organism-based
Poliovirus 2 [1] = experiment: Antiviral activity against Human poliovirus 2 Lansing infected in human HeLa cells assessed as reduction in virus-induced cytopathic effect after 72 hrs by crystal violet staining-based assay; conditions: Enterovirus C
Method in brief: (§1)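 HeLa cells grown in MEM-10% FBS, seeded at 2x10^5 cells/mL in MEM-2% FBS and preincubated 24 h at 37°C, 5% CO2. Compound and virus were cross-titrated […] compound in 0.5 log10 steps (7-point curves), with duplicate wells and three replicate tests per virus. After 72 h at 37°C, cells were crystal violet stained and read at 590 nm. EC50 came from a four-parameter fit; if all virus dilutions gave >80% monolayer destruction, the value was […].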

Poliovirus 1 [2] = experiment: Antiviral activity against Human poliovirus 1 Brunhilde infected in human HeLa cells assessed as reduction in virus-induced cytopathic effect after 72 hrs by crystal violet staining-based assay; conditions: Enterovirus C; method in brief: as §1
Poliovirus 1 [3] = experiment: Antiviral activity against Human poliovirus 1 10691 infected in human HeLa cells assessed as reduction in virus-induced cytopathic effect after 72 hrs by crystal violet staining-based assay; conditions: Enterovirus C, 10691, HeLa; method in brief: as §1
Poliovirus 3 [4] = experiment: Antiviral activity against Human poliovirus 3 10805 infected in human HeLa cells assessed as reduction in virus-induced cytopathic effect after 72 hrs by crystal violet staining-based assay; conditions: Enterovirus C, 10805, HeLa; method in brief: as §1
Poliovirus 1 [5] = experiment: Antiviral activity against Human poliovirus 1 10235 infected in human HeLa cells assessed as reduction in virus-induced cytopathic effect after 72 hrs by crystal violet staining-based assay; conditions: Enterovirus C, 10235, HeLa; method in brief: as §1
Poliovirus 1 [6] = experiment: Antiviral activity against Human poliovirus 1 10689 infected in human HeLa cells assessed as reduction in virus-induced cytopathic effect after 72 hrs by crystal violet staining-based assay; conditions: Enterovirus C, 10689, HeLa; method in brief: as §1
Poliovirus 1 [7] = experiment: Antiviral activity against Human poliovirus 1 Mahoney infected in human HeLa cells assessed as reduction in virus-induced cytopathic effect after 72 hrs by crystal violet staining-based assay; conditions: Enterovirus C; method in brief: as §1
Poliovirus 2 [8] = experiment: Antiviral activity against Human poliovirus 2 10231 infected in human HeLa cells assessed as reduction in virus-induced cytopathic effect after 72 hrs by crystal violet staining-based assay; conditions: Enterovirus C, 10231, HeLa; method in brief: as §1
Poliovirus 1 [9] = experiment: Antiviral activity against Human poliovirus 1 10695 infected in human HeLa cells assessed as reduction in virus-induced cytopathic effect after 72 hrs by crystal violet staining-based assay; conditions: Enterovirus C, 10695, HeLa; method in brief: as §1
Poliovirus 1 [10] = experiment: Antiviral activity against Human poliovirus 1 10692 infected in human HeLa cells assessed as reduction in virus-induced cytopathic effect after 72 hrs by crystal violet staining-based assay; conditions: Enterovirus C, 10692, HeLa; method in brief: as §1
Poliovirus 1 [11] = experiment: Antiviral activity against Human poliovirus 1 10236 infected in human HeLa cells assessed as reduction in virus-induced cytopathic effect after 72 hrs by crystal violet staining-based assay; conditions: Enterovirus C, 10236, HeLa; method in brief: as §1
Poliovirus 1 [12] = experiment: Antiviral activity against Human poliovirus 1 10237 infected in human HeLa cells assessed as reduction in virus-induced cytopathic effect after 72 hrs by crystal violet staining-based assay; conditions: Enterovirus C, 10237, HeLa; method in brief: as §1
Poliovirus 1 [13] = experiment: Antiviral activity against Poliovirus Sabin 1 infected in human HeLa cells assessed as reduction in virus-induced cytopathic effect after 72 hrs by crystal violet staining-based assay; conditions: Enterovirus C; method in brief: as §1
Poliovirus 2 [14] = experiment: Antiviral activity against Human poliovirus 2 10234 infected in human HeLa cells assessed as reduction in virus-induced cytopathic effect after 72 hrs by crystal violet staining-based assay; conditions: Enterovirus C, 10234, HeLa; method in brief: as §1
Poliovirus 1 [15] = experiment: Antiviral activity against Human poliovirus 1 10690 infected in human HeLa cells assessed as reduction in virus-induced cytopathic effect after 72 hrs by crystal violet staining-based assay; conditions: Enterovirus C, 10690, HeLa; method in brief: as §1
Poliovirus 2 [16] = experiment: Antiviral activity against Poliovirus Sabin 2 infected in human HeLa cells assessed as reduction in virus-induced cytopathic effect after 72 hrs by crystal violet staining-based assay; conditions: Enterovirus C; method in brief: as §1
Poliovirus 2 [17] = experiment: Antiviral activity against Human poliovirus 2 10221 infected in human HeLa cells assessed as reduction in virus-induced cytopathic effect after 72 hrs by crystal violet staining-based assay; conditions: Enterovirus C, 10221, HeLa; method in brief: as §1
Poliovirus 1 [18] = experiment: Antiviral activity against Human poliovirus 1 10240 infected in human HeLa cells assessed as reduction in virus-induced cytopathic effect after 72 hrs by crystal violet staining-based assay; conditions: Enterovirus C, 10240, HeLa; method in brief: as §1
Poliovirus 2 [19] = experiment: Antiviral activity against Poliovirus Sabin 2 infected in human HeLa cells assessed as reduction in virus-induced cytopathic effect at 1 uM treated 1 hr post infection and measured after 12 hrs by luminescence based assay
Method in brief: (§2)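 HeLa monolayers were infected with Sabin 2 at 100 CCID50 for 1 h at 37°C, then washed 3x. Drug was added at 0, 1, 2, 4, 6 or 8 h post-infection and left in place. At 12 h, virus was freeze-thawed 3x and titrated in 0.5 log10 dilutions (16 replicates) on HeLa cells for 5 days. CPE was read by ATP luminescence, titre calculated as CCID50 (Kärber); mean of three independent experiments.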

Poliovirus 2 [20] = experiment: Antiviral activity against Human poliovirus 2 10226 infected in human HeLa cells assessed as reduction in virus-induced cytopathic effect after 72 hrs by crystal violet staining-based assay; conditions: Enterovirus C, 10226, HeLa; method in brief: as §1
Poliovirus 2 [21] = experiment: Antiviral activity against Poliovirus Sabin 2 infected in human HeLa cells assessed as reduction in virus-induced cytopathic effect at 1 uM treated 6 hrs post infection and measured after 12 hrs by luminescence based assay; method in brief: as §2
Poliovirus 3 [22] = experiment: Antiviral activity against Poliovirus Sabin 3 infected in human HeLa cells assessed as reduction in virus-induced cytopathic effect after 72 hrs by crystal violet staining-based assay; conditions: Enterovirus C
Method in brief: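 HeLa cells grown in MEM-10% FBS, seeded at 2x10^5 cells/mL in MEM-2% FBS and held 24 h at 37°C, 5% CO2. Compound and virus were cross-titrated together on the cells starting at 10 µM compound, in 0.5 log10 steps, duplicate wells, three replicate tests per virus. Incubated 72 h at 37°C, stained with crystal violet, A590 read. EC50 from four-parameter fit.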

Poliovirus 2 [23] = experiment: Antiviral activity against Poliovirus Sabin 2 infected in human HeLa cells assessed as reduction in virus-induced cytopathic effect at 1 uM treated 0 to 8 hrs post infection and measured after 12 hrs by luminescence based assay; method in brief: as §2

SMILES | pEC50 (Poliovirus 2 [1]) | pEC50 (Poliovirus 1 [2]) | pEC50 (Poliovirus 1 [3]) | pEC50 (Poliovirus 3 [4]) | pEC50 (Poliovirus 1 [5]) | pEC50 (Poliovirus 1 [6]) | pEC50 (Poliovirus 1 [7]) | pEC50 (Poliovirus 2 [8]) | pEC50 (Poliovirus 1 [9]) | pEC50 (Poliovirus 1 [10]) | pEC50 (Poliovirus 1 [11]) | pEC50 (Poliovirus 1 [12]) | pEC50 (Poliovirus 1 [13]) | pEC50 (Poliovirus 2 [14]) | pEC50 (Poliovirus 1 [15]) | pEC50 (Poliovirus 2 [16]) | pEC50 (Poliovirus 2 [17]) | pEC50 (Poliovirus 1 [18]) | pEC50 (Poliovirus 2 [20]) | pEC50 (Poliovirus 3 [22]) | other results
Cc1ccc(C(=O)CCCCSc2ccc(C3=NCCO3)cc2)s1 | 5.64 | 6.33 | 6.25 | 5.82 | 5.07 | 5.69 | < 5.00 | 5.27 | 5.13 | < 5.00 | 6.14 | 5.19 | 6.93 | 5.61 | 5.70 | 6.86 | 5.63 | 5.07 | 6.89 | 6.48 | Activity (Poliovirus 2 [19]): inactive; Activity (Poliovirus 2 [21]): Active
Cc1ccc(C(=O)CCCCOc2ccc(C3=NCCO3)cc2)s1 | 6.23 | 6.00 | 4.17 | 6.57 | 5.34 | 7.22 | < 4.00 | 7.30 | 5.08 | < 4.00 | 5.57 | 5.24 | 4.04 | 7.52 | 4.31 | 6.73 | 7.70 | 5.44 | < 4.00 | 6.44 | Activity (Poliovirus 2 [19]): inactive; Activity (Poliovirus 2 [21]): inactive
Cc1ccc(C(=O)CCC/C=C/c2ccc(C3=NCCO3)cc2)s1 | 7.22 | 7.15 | 6.01 | 7.52 | 6.40 | 7.47 | 7.15 | 7.52 | 6.24 | 6.11 | 6.14 | 6.55 | 6.47 | 7.70 | 5.90 | 7.57 | 7.70 | 6.57 | 7.70 | 7.28 | Activity (Poliovirus 2 [23]): Active
